Measured values taken from ChEMBL document CHEMBL3351398, “Discovery of a Potent and Selective DGAT1 Inhibitor with a Piperidinyl-oxy-cyclohexanecarboxylic Acid Moiety” (ACS Med Chem Lett, 2014).

Assay: Drug level in adipose fat of C57BL/6 mouse at 10 mg/kg, po after 24 hrs
Assay type: ADME, organism-based, Adipose tissue
Parameters: dose 10 mg/kg, route oral
Conditions: read-out: Drug uptake
Method in brief: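 Tissue distribution in C57BL/6 mice. A single oral dose of 10 mg/kg was given as a solution in EtOH/PEG400/water (10:50:40). Parent and its cis isomer were both measured, in μM, in plasma, liver, small intestine, adipose fat and skin at 3 h and 24 h.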

SMILES: O=C(O)[C@H]1CC[C@H](OC2CCN(c3ccc(-c4nc5cc(C(F)(F)F)ccc5[nH]4)cn3)CC2)CC1
- concentration at 24 h: < 10 nM
